Compounds with a hit are over-represented: about 2.8% of the library has one in this group of screens.
NPY-Y1 PAM-ag: potentiates or activates human NPY-Y1 receptor | 0.37% of 220,000 active | activation, % at 3.6 µM | NPY-Y1 expressing cells, potentiator/agonist activation | P25929; in the data active means activation above about 33%, passing the limit was not always enough;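 further: cells stimulated with NPY at EC10 then isoproterenol at EC100; 0% = low agonist plus stimulus and 100% = saturating agonist plus stimulus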
NPY2 pot ag: potentiates or activates human NPY-Y2 receptor | P49146 | cells expressing NPY-Y2, potentiator/agonist read-out | activation, % at 3.6 µM | 0.45% of 220,000 active; in the data active means activation above about 27%;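 further: cells stimulated with NPY near EC25 plus isoproterenol at EC100; 0% = vehicle plus submaximal agonist and 100% = vehicle plus saturating agonist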
NPY-Y2 antag: antagonists of human neuropeptide Y receptor Y2; 0.99% of 140,000 active; P49146; NPY-Y2 expressing cells, antagonist mode; inhibition, % at 2.7 µM;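 further: 0% = vehicle with agonist challenge and 100% = reference antagonist with challenge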
EP2 antag: blocks the human prostaglandin E2 receptor EP2; 0.52% of 260,000 active; C6 glioma cells expressing human EP2, cAMP TR-FRET; cells stimulated with saturating PGE2; P43116; inhibition, % at 25 µM;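 active means percent inhibition above 40 after rounding to a whole number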;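 further: rat C6 glioma host cells with rolipram phosphodiesterase inhibitor present; the protocol text gives 20 µM as final concentration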
Target sequence (P43116 whole entry, looked up): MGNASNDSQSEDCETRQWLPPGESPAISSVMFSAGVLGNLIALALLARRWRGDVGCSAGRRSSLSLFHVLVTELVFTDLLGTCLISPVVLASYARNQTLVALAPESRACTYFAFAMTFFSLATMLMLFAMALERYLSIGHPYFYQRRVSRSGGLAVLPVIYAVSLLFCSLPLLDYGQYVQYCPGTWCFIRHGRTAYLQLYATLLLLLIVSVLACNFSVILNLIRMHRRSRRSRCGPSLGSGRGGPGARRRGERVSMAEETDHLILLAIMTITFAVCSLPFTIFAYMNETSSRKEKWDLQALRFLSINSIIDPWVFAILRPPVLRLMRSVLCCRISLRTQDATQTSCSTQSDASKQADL
EP2 modulator: modulates human prostaglandin E2 receptor EP2 signaling | P43116 | EP2-expressing cells, cAMP HTRF FRET, PGE2 co-stimulation | induction, % at 25 µM | 0.83% of 260,000 active;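 active means compounds whose cAMP rise, as percent of the full-agonist control response, exceeds 60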;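 further: rat C6 glioma line stably carrying human EP2 under a CMV promoter; the protocol text gives 20 µM as final concentration; 100% = response of wells given 1 µM PGE2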
NPY-Y1 antag: blocks the human neuropeptide Y Y1 receptor; P25929; HEK293-CNG Y1 cells, membrane potential fluorescence; NPY at EC95, then isoproterenol; inhibition, % at 3.6 µM; 1% of 200,000 active; AID 1040;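 active means inhibition above the campaign mean inhibition of all tested compounds plus 3 SD, cut at about 20% in these data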;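 further: 0% = DMSO wells given NPY plus isoproterenol and 100% = isoproterenol alone without NPY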
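Material: HEK293 cells with Y1 receptor plus CNG channel; times: compound incubation 1 h at room temperature, readout 45 min post-stimulation; signal: fluorescence, membrane potential probe; read-out basis: fluorescence ratio normalized to % inhibition between controls; benchmarks: full-block control isoproterenol-only wells, zero-block control NPY plus isoproterenol wells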
NPY-Y1 ant conf: human NPY-Y1 antagonism, confirmation. shares compounds with NPY-Y1 antag. HEK293-CNG NPY-Y1, membrane potential fluorescence, cAMP; NPY challenge against isoproterenol-raised cAMP. inhibition, % at 3.6 µM. 21% of 1,200 active. AID 1254; in the data active means inhibition above about 20%;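 further: 0% = vehicle with agonist plus stimulus and 100% = stimulus alone without agonist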
NPY-Y2 antag ct: antagonizes human NPY-Y2, counter-screen to NPY-Y1 antagonists. AID 1255. shares compounds with NPY-Y1 antag. 28% of 1,200 active. inhibition, % at 3.6 µM. HEK293 NPY-Y2 CNG membrane potential fluorescence, antagonism; cells given NPY, then isoproterenol;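 further: 0% = DMSO with agonist challenge and 100% = reference antagonist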
NPY-Y1 pot conf: confirmation of human NPY-Y1 receptor potentiators or agonists. 20% of 280 active. cell-based NPY-Y1 potentiator/agonist assay. activation, % at 3.6 µM. shares compounds with NPY-Y1 PAM-ag; in the data active means activation above about 45%;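 further: cells challenged with NPY at its EC10 plus isoproterenol stimulus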
NPY-Y2 counter: potentiates or activates NPY-Y2, counter-screen for NPY-Y1 hits | activation, % at 3.6 µM | HEK293-CNG cells, membrane-potential fluorescence (FLIPR), 1536-well | 20% of 280 active | shares compounds with NPY-Y1 PAM-ag | AID 1649; in the data active means activation above about 33%
NPY-Y1 ag: counter-screen for NPY-Y1 potentiators: agonists of human NPY-Y1. activation, % at 3.6 µM. HEK293 Y1-CNGC, membrane potential fluorescence, agonist mode. 50% of 280 active. shares compounds with NPY-Y1 PAM-ag;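 active means percent activation above the mean of DMSO-only control wells plus 3 SD of those wells, cut at about 18% in these data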;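 further: cells challenged with isoproterenol plus Ro 20-1724 with no NPY in test wells; Y1 agonism lowers isoproterenol-driven cAMP and reduces probe fluorescence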
NPY-Y2 ag: human NPY-Y2 agonism as NPY-Y1 counter-screen. shares compounds with NPY-Y1 PAM-ag. HEK293 Y2-CNGC, membrane potential fluorescence, agonist mode. activation, % at 3.6 µM. 67% of 280 active. AID 1698;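 active means activation above the solvent-only control wells' mean plus 3 SD, cut at about 11% in these data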;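 further: 0% = DMSO with isoproterenol and 100% = 40 nM NPY maximal response; agonism lowers cAMP so well fluorescence drops in active wells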
CNGC counter: counter-screen for NPY-Y1 potentiators or agonists: CNG channel inhibitors. 42% of 280 active. HEK293-CNG parental, isoproterenol cAMP, membrane potential fluorescence. inhibition, % at 3.6 µM. AID 1704. shares compounds with NPY-Y1 PAM-ag;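 active means inhibition above the mean of stimulated solvent-only control wells plus 3 SD, cut at about 22% in these data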;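 further: 0% = isoproterenol-stimulated DMSO wells and 100% = unstimulated DMSO wells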
The depositor's hits bear a star; x = not tested or not shown. Unless noted, no stated cut-off is given here; in the data, active means inhibition above about 17%; inactive means the rest.

SMILES	NPY-Y1 PAM-ag	NPY2 pot ag	NPY-Y2 antag	EP2 antag	EP2 modulator	NPY-Y1 antag	NPY-Y1 ant conf	NPY-Y2 antag ct	others
CC(=O)Nc1ccc(NC(=O)Nc2ccc3c(c2)N(C)C(=O)CS3)cc1	4	11	x	6	-48	-6	x	x
CCOc1ccc(N(CC(=O)N2CCC(C)CC2)S(=O)(=O)c2ccc(OC)c(OC)c2)cc1	x	x	x	18	-12	x	x	x
CN1CCC(Oc2ccc(Sc3ccccc3)cc2)CC1	-17	8	8	12	-78	7	x	x
CCCN1C(=O)/C(=C/c2ccc(OCC(=O)OCC)cc2)NC1=S	78*	22	x	23	0	-7	x	x	NPY-Y1 pot conf=122*;NPY-Y2 counter=101*;NPY-Y1 ag=110*;NPY-Y2 ag=105*;CNGC counter=100*
CN(C)CCNC(=O)c1ccc(Sc2ccc(Br)cc2)c([N+](=O)[O-])c1	39*	14	x	20	-44	-5	x	x	NPY-Y1 pot conf=43;NPY-Y2 counter=33*;NPY-Y1 ag=26*;NPY-Y2 ag=40*;CNGC counter=30*
CCc1ccc(OCc2nnc(SCC(=O)Nc3ccc(Br)cc3)n2CC)cc1	x	x	x	8	-5	x	x	x
CC(C)c1ccc2[nH]c(O)c(N=NC(=O)c3cccc(S(=O)(=O)Nc4cccc(Cl)c4)c3)c2c1	50*	-8	x	4	17	x	x	x	NPY-Y1 pot conf=29;NPY-Y2 counter=23;NPY-Y1 ag=24*;NPY-Y2 ag=28*;CNGC counter=20
CC(C)CC(c1nnnn1C(C)(C)C)N1CCN(C2CCCC2)CC1 (centres undefined)	-9	-15	17	10	33	13	x	x
NC(N)=N/N=C/c1ccc(OCc2ccccc2)cc1	-23	-6	9	13	-10	12	x	x
Cc1cc(NC(=O)C2C3C=CC4(O3)C2C(=O)N(c2cccc(Cl)c2C)C4C(=O)NC(C)(C)C)no1 (centres undefined)	x	x	x	13	-22	x	x	x
OC(CCN1CCOCC1)(c1ccc(Cl)cc1)C1CCCCC1 (centres undefined)	-20	-18	8	10	36	11	x	x
COc1ccc(C(=O)Nc2ccc(-c3ccc(C)o3)cc2)cc1S(=O)(=O)N1CCOCC1	23	15	0	21	-67	20*	16	14
Cc1cccc(NC2=C/C(=N/S(=O)(=O)c3cccs3)c3ccccc3C2=O)c1	-30	-13	-9	28	-67	-3	x	x
Cc1ccc(CN(CCCn2ccnc2)Cc2nccn2C)s1	x	x	x	6	12	x	x	x
CCC(C)Nc1nc(N)c([N+](=O)[O-])c(Nc2cc(OC)ccc2OC)n1 (centres undefined)	0	-6	x	4	36	x	x	x
COc1ccc(-c2n(CC(=O)OC3CC(C)CCC3C(C)C)c3ccccc3[n+]2C)cc1 (centres undefined)	-95	-50	x	17	-58	150*	135*	91*

Screening results (PubChem)
